Measurements as given in ChEMBL document CHEMBL1140087, “Synthesis and structure-activity relationship studies of cytotoxic ester and ether anhydrovinblastine derivatives” (J Nat Prod, 2008).

Key:
[1] = tested on: A549; assay: Cytotoxicity against human A549 cells after 72 hrs by SRB assay; format: functional, cell-based; settings: A549, 72 h
Method in brief: (§1)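 Ditartrate salts tested. ATCC cells seeded at 6000/well, attached overnight, then exposed in triplicate to graded concentrations at 37 °C for 72 h. Fixed with 10% trichloroacetic acid for 60 min at 4 °C, stained with 0.4% w/v SRB in 1% acetic acid for 15 min, dye solubilised in Tris buffer, A515 read. IC50 for 50% growth inhibition by Logit method. Anhydrovinblastine as positive control.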

[2] = tested on: HeLa; assay: Cytotoxicity against human HeLa cells after 72 hrs by SRB assay; format: functional, cell-based; method in brief: as §1

Row | Structure (SMILES) | IC50 [1] [nM] | IC50 [2] [nM]
1 | C=CCOC[C@@]1(O)[C@H](OC(C)=O)[C@]2(CC)C=CCN3CC[C@@]4(c5cc([C@@]6(C(=O)OC)C[C@@H]7C=C(CC)CN(CCc8c6[nH]c6ccccc86)C7)c(OC)cc5N(C)[C@@H]14)[C@@H]32 | 124 | 162
2 | CCC1=C[C@@H]2CN(CCc3c([nH]c4ccccc34)[C@@](C(=O)OC)(c3cc4c(cc3OC)N(C)[C@H]3[C@@](O)(COCc5ccc(OC)cc5)[C@H](OC(C)=O)[C@]5(CC)C=CCN6CC[C@]43[C@@H]65)C2)C1 | 702 | 409
3 | CCC1=C[C@@H]2CN(CCc3c([nH]c4ccccc34)[C@@](C(=O)OC)(c3cc4c(cc3OC)N(C)[C@H]3[C@@](O)(COC(=O)C5CC5)[C@H](OC(C)=O)[C@]5(CC)C=CCN6CC[C@]43[C@@H]65)C2)C1 | 47.9 | 38.1
4 | CCCCOC[C@@]1(O)[C@H](OC(C)=O)[C@]2(CC)C=CCN3CC[C@@]4(c5cc([C@@]6(C(=O)OC)C[C@@H]7C=C(CC)CN(CCc8c6[nH]c6ccccc86)C7)c(OC)cc5N(C)[C@@H]14)[C@@H]32 | 422 | 422
5 | CCC1=C[C@@H]2CN(CCc3c([nH]c4ccccc34)[C@@](C(=O)OC)(c3cc4c(cc3OC)N(C)[C@H]3[C@@](O)(COC(=O)Cc5ccccc5)[C@H](OC(C)=O)[C@]5(CC)C=CCN6CC[C@]43[C@@H]65)C2)C1 | 67.4 | 272
6 | CCC1=C[C@@H]2CN(CCc3c([nH]c4ccccc34)[C@@](C(=O)OC)(c3cc4c(cc3OC)N(C)[C@H]3[C@@](O)(COC(=O)c5ccc([N+](=O)[O-])cc5)[C@H](OC(C)=O)[C@]5(CC)C=CCN6CC[C@]43[C@@H]65)C2)C1 | 52.3 | 169
7 | CCC1=C[C@@H]2CN(CCc3c([nH]c4ccccc34)[C@@](C(=O)OC)(c3cc4c(cc3OC)N(C)[C@H]3[C@@](O)(COC(=O)c5ccc(Cl)cc5)[C@H](OC(C)=O)[C@]5(CC)C=CCN6CC[C@]43[C@@H]65)C2)C1 | 56.7 | 102
8 | CCC(=O)OC[C@@]1(O)[C@H](OC(C)=O)[C@]2(CC)C=CCN3CC[C@@]4(c5cc([C@@]6(C(=O)OC)C[C@@H]7C=C(CC)CN(CCc8c6[nH]c6ccccc86)C7)c(OC)cc5N(C)[C@@H]14)[C@@H]32 | 39.1 | 62.1
9 | CCC1=C[C@@H]2CN(CCc3c([nH]c4ccccc34)[C@@](C(=O)OC)(c3cc4c(cc3OC)N(C)[C@H]3[C@@](O)(COC(=O)c5ccccc5)[C@H](OC(C)=O)[C@]5(CC)C=CCN6CC[C@]43[C@@H]65)C2)C1 | 25.4 | 35.6
10 | CCC1=C[C@@H]2CN(CCc3c([nH]c4ccccc34)[C@@](C(=O)OC)(c3cc4c(cc3OC)N(C)[C@H]3[C@@](O)(COC(C)=O)[C@H](OC(C)=O)[C@]5(CC)C=CCN6CC[C@]43[C@@H]65)C2)C1 | 38.2 | 35.3
11 | CCC1=C[C@@H]2CN(CCc3c([nH]c4ccccc34)[C@@](C(=O)OC)(c3cc4c(cc3OC)N(C)[C@H]3[C@@](O)(COC(=O)c5ccccc5Cl)[C@H](OC(C)=O)[C@]5(CC)C=CCN6CC[C@]43[C@@H]65)C2)C1 | 40.5 | 147
12 | CCC1=C[C@@H]2CN(CCc3c([nH]c4ccccc34)[C@@](C(=O)OC)(c3cc4c(cc3OC)N(C)[C@H]3[C@@](O)(COC(=O)C(C)C)[C@H](OC(C)=O)[C@]5(CC)C=CCN6CC[C@]43[C@@H]65)C2)C1 | 59.9 | 87.5
13 | CCC1=C[C@@H]2CN(CCc3c([nH]c4ccccc34)[C@@](C(=O)OC)(c3cc4c(cc3OC)N(C)[C@H]3[C@@](O)(COC(=O)C(C)(C)C)[C@H](OC(C)=O)[C@]5(CC)C=CCN6CC[C@]43[C@@H]65)C2)C1 | 181 | 96
14 | CCC1=C[C@@H]2CN(CCc3c([nH]c4ccccc34)[C@@](C(=O)OC)(c3cc4c(cc3OC)N(C)[C@H]3[C@@](O)(COC(=O)CC(C)C)[C@H](OC(C)=O)[C@]5(CC)C=CCN6CC[C@]43[C@@H]65)C2)C1 | 70.3 | 175
15 | CCCOC[C@@]1(O)[C@H](OC(C)=O)[C@]2(CC)C=CCN3CC[C@@]4(c5cc([C@@]6(C(=O)OC)C[C@@H]7C=C(CC)CN(CCc8c6[nH]c6ccccc86)C7)c(OC)cc5N(C)[C@@H]14)[C@@H]32 | 401 | 398
16 | CCC1=C[C@@H]2CN(CCc3c([nH]c4ccccc34)[C@@](C(=O)OC)(c3cc4c(cc3OC)N(C)[C@H]3[C@@](O)(COC(=O)c5ccc(OC)cc5)[C@H](OC(C)=O)[C@]5(CC)C=CCN6CC[C@]43[C@@H]65)C2)C1 | 29.7 | 151
17 | CCOC[C@@]1(O)[C@H](OC(C)=O)[C@]2(CC)C=CCN3CC[C@@]4(c5cc([C@@]6(C(=O)OC)C[C@@H]7C=C(CC)CN(CCc8c6[nH]c6ccccc86)C7)c(OC)cc5N(C)[C@@H]14)[C@@H]32 | 98 | 220
18 | CCC1=C[C@@H]2CN(CCc3c([nH]c4ccccc34)[C@@](C(=O)OC)(c3cc4c(cc3OC)N(C)[C@H]3[C@@](O)(COC(=O)c5ccccc5OC)[C@H](OC(C)=O)[C@]5(CC)C=CCN6CC[C@]43[C@@H]65)C2)C1 | 14.2 | 154
